Assay results reported in ChEMBL document CHEMBL1123355, “Activity of N-methyl-alpha- and -beta-funaltrexamine at opioid receptors” (1986).

Organism: Cavia porcellus
Experiment: Beta-Funaltrexamine antagonism of morphine agonism in the presence of compound was determined in Guinea pig ileum at concentration of 20 nM
Format: functional
Procedure, shortened: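 Guinea pig ileum protection assay. The protector was added to the tissue 10 min before 20 nM β-FNA, which was applied for 30 min. The tissue was then washed 30 times with intermittent chasing by 500 nM naloxone. The result is the morphine IC50 in treated tissue divided by the morphine IC50 in control tissue of the same preparation, given with SE and n.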

## O=C1CC[C@@]2(O)[C@H]3Cc4ccc(O)c5c4[C@@]2(CCN3CC2CC2)[C@H]1O5 [NALTREXONE]
  IC50 ratio: 2.1
